Here are results for five compounds from article PMC7887132 (Chemistry (Weinheim an der Bergstrasse, Germany), 2020).

Data set [1] concerns the target Abl T315I (Homo sapiens, UniProt P00519, T315I). Description: Anti-protein kinase activity, Abl T315I. The note with it: read-out: Anti-protein kinase activity (IC50) Abl T315I. The data set is classed as biochemical.
Data set [2] deals with EGFR T790M /L858R (Homo sapiens, UniProt P00533, L858R/T790M). The data set is described as follows: Anti-protein kinase activity, EGFR T790M/L858R. In kind it is biochemical. The note with it: read-out: Anti-protein kinase activity (IC50) EGFR T790M /L858R.
Data set [3] is described as follows: Solubility in water. In kind it is physicochemical.
Data set [4] deals with EGFR WT (Homo sapiens, UniProt P00533). The data set is described as follows: Anti-protein kinase activity, EGFR WT. In kind it is biochemical. The following applies: for IC50: read-out: Anti-protein kinase activity (IC50) EGFR WT.
The target in data set [5] is EGFR L858R (Homo sapiens, UniProt P00533, L858R). Description: Anti-protein kinase activity, EGFR L858R. The data set is classed as biochemical. The note with it: read-out: Anti-protein kinase activity (IC50) EGFR L858R.
Data set [6] concerns the target Abl WT (Homo sapiens, UniProt P00519). The data set is described as follows: Anti-protein kinase activity, Abl WT. The data set is classed as biochemical. The note with it: read-out: Anti-protein kinase activity (IC50) Abl WT.
For data set [7], the target named is c-Met (Homo sapiens, UniProt P08581). The data set is described as follows: Anti-protein kinase activity, c-Met. The data set is classed as biochemical. The note with it: for percentage of inactivated c-Met: 1 μM of compound used as inhibitor; for IC50: read-out: Anti-protein kinase activity (IC50) c-Met. In short, it runs like this:
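ELISA kinase-kit format, run in duplicate. Met positive-control enzyme (10 μL of 0.1 unit/μL) goes into wells on ice, with kinase assay buffer containing the test compound. Kinase reaction buffer starts the reaction, 60 min at 30 °C. After washing, HRP-conjugated detection antibody PY-39 is added for 60 min at room temperature, then substrate reagent for 5–15 min, then stop solution. Absorbance is read at 450/540 nm within 30 min.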

Data set [8] has as its target FLT1 (Homo sapiens, UniProt P17948). The data set is described as follows: Anti-protein kinase activity, FLT1. In kind it is biochemical. The note with it: read-out: Anti-protein kinase activity (IC50) FLT1.
The subject of data set [9] is tyrosine kinases. The following applies: previously synthesized and tested; no reference given; cited from earlier work.

c-Met, sequence (P08581 25-1390): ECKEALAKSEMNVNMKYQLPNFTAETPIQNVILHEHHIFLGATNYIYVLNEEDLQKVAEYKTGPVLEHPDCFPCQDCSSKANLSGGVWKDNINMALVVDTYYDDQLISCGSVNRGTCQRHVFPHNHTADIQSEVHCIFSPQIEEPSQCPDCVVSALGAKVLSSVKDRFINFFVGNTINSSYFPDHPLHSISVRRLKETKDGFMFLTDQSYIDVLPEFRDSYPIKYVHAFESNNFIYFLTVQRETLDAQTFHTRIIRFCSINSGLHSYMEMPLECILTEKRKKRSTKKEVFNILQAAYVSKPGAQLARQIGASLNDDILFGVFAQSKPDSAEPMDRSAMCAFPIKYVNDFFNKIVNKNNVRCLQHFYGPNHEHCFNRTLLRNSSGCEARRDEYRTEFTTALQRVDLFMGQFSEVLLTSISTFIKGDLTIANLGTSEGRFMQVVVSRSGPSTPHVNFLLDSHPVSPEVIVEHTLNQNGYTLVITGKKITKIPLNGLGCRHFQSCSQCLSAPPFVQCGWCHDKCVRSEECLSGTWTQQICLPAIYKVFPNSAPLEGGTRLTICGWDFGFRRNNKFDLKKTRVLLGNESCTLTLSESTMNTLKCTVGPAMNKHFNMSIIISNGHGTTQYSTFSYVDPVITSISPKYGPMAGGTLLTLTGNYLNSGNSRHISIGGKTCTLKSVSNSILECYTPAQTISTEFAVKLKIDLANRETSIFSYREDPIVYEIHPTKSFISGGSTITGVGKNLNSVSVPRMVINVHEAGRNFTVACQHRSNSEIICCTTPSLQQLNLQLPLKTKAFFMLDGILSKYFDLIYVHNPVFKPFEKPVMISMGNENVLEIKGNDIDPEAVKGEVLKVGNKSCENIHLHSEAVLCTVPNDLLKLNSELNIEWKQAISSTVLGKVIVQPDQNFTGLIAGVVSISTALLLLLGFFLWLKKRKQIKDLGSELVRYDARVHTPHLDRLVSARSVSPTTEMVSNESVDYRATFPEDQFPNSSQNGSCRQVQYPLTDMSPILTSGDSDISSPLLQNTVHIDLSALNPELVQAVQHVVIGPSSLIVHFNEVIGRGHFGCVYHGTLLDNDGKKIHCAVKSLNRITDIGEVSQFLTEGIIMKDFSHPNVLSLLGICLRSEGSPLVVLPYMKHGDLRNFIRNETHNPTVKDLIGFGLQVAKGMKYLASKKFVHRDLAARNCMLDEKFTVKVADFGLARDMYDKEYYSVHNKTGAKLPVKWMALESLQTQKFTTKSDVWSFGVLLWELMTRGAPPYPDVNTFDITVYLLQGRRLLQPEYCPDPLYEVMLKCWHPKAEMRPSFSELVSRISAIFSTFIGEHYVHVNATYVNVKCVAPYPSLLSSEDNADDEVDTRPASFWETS
FLT1, sequence (P17948 27-1338): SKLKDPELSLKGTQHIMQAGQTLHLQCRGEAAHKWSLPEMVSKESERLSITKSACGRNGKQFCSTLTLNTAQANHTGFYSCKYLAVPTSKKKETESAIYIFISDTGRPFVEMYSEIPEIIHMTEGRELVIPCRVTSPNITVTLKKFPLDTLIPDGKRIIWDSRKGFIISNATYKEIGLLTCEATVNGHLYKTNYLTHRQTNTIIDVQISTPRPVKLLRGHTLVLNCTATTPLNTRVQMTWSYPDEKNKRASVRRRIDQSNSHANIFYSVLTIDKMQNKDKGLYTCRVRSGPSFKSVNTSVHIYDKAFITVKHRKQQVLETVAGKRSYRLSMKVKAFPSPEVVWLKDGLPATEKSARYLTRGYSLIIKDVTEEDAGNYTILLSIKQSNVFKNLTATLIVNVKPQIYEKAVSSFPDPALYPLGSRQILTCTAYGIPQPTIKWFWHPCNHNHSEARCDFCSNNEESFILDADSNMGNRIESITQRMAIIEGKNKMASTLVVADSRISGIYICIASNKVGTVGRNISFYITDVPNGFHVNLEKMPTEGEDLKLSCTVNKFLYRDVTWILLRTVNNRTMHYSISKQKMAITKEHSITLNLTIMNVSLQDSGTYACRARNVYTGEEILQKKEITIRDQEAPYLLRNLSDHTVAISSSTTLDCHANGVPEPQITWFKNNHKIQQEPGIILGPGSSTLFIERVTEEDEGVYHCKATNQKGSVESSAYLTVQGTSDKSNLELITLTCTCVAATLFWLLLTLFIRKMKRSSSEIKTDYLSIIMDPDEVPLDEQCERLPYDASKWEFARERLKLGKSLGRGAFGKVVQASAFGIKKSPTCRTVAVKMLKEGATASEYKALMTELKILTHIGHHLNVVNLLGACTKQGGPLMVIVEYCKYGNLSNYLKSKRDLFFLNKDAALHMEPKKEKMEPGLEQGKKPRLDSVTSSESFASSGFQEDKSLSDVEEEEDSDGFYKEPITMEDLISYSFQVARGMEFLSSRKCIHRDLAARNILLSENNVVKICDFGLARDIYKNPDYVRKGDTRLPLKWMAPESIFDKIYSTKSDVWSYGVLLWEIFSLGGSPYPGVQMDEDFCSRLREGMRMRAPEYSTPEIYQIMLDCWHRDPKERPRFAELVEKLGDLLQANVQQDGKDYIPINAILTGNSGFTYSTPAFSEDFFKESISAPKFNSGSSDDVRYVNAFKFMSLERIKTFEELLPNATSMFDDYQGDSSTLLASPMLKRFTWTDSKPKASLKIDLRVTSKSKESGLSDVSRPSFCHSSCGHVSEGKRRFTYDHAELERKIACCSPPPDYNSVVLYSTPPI

“2,15-diaza-2,15-bis(tert-butoxycarbonyl)[3.3](2,2’)(4,4’-bithiazolophane) [compound 1]”: the IC50 in [1] is greater than 1000 nM; in [2], greater than 1000 nM; in [4], greater than 1000 nM; in [5] it was greater than 1000 nM; in [6] it was greater than 1000 nM; in data set [7], 603 nM. The IC50 in data set [8] was greater than 1000 nM. Also, the solubility in water entry in data set [3] is reported as “only slightly soluble in water”. In addition, the “inhibition of EGFR WT (in words)” value in data set [4] is reported as “partial inhibition”. For the same compound, the “percentage of inactivated EGFR WT” value in [4] (1 μM of compound used as inhibitor) was found to be 44%. The “percentage of inactivated c-Met” value in data set [7] stood at 59%.
Consider `CC(C)COC(=O)N1Cc2nc(cs2)-c2csc(n2)CN(C(=O)OCC(C)C)Cc2nc(cs2)-c2csc(n2)C1` [compound 4, 2,15-Bis(isobutoxycarbonyl)-2,15-diaza[3.3](2,2’)(4,4’-bithiazolophane)], for which the IC50 in data set [1], in data set [2], in data set [4], in [5], in data set [6] and in data set [7] was greater than 1000 nM in each case. Besides, in [8], the IC50 is greater than 1000 nM. Moreover, the solubility in water result in [3] is reported as “only slightly soluble in water”. Further, the “anti-c-Met activity (in words)” value in data set [7] is “showed anti-c-Met activity”. The “percentage of inactivated c-Met” value in [7] worked out at 5%.
“2,6-di(thiazol-4-yl)pyridinophane [compound 5]”: the “inhibitory activity as tyrosine kinases inhibitor” value in data set [9] was “didn’t show any inhibitory activity”.
Regarding “2,15-diaza[3.3](2,2’)(4,4’-bithiazolophanium) dichloride [compound 2]”, the IC50 in [1], in [2], in data set [4], in [5], in data set [6] and in [7] was greater than 1000 nM throughout. Further, the IC50 in data set [8] is greater than 1000 nM. The solubility in water entry in [3] was “almost freely soluble in water”. The “anti-c-Met activity (in words)” value in data set [7] was “showed anti-c-Met activity”. Besides, the “percentage of inactivated c-Met” value in data set [7] came to 33%.
In the case of “2,15-Diaza-2,15-diheptanoyl[3.3](2,2’)(4,4’-bithiazolophane) [compound 3]”, the IC50 in data set [1], in data set [2], in data set [4], in data set [5], in [6] and in data set [7] was greater than 1000 nM in each case. Besides, the IC50 in data set [8] was greater than 1000 nM. In data set [3], the solubility in water result is recorded as “only slightly soluble in water”.
